Compounds with a hit are over-represented: about 3% of the library has one in this group of screens.
HTR1E agonist: activates the human 5-HT1E serotonin receptor | P28566 | actives 0.69% (n = 65,000) | CHO 5-HT1E Ga15 NFAT-bla reporter, FRET; 0% DMSO wells, 100% control agonist wells | activation, % at 6 µM;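 active = activation above a set limit, the screen-wide mean activation plus 3 SD, cut at about 8.5% in these data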;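 note: 100% = positive control agonist at 1 µM giving full maximal response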
HTR1E antagonist: antagonists of human 5-HT1E serotonin receptor. CHO 5-HT1E Ga15 NFAT-bla reporter, FRET, antagonist. P28566. actives 0.99% (n = 65,000). AID 571. inhibition, % at 6 µM;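 active = inhibition above a set limit, the mean inhibition across every tested compound plus 3 SD, cut at about 29% in these data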;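 note: signal is the 460 over 535 nm emission ratio of beta-lactamase substrate; 0% = agonist plus DMSO wells and 100% = wells without agonist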
S1P1 ag-PAM: S1P1 (human) agonism or agonism potentiation; AID 449; P21453; actives 0.57% (n = 56,000); activation, % at 9.5 µM; S1P1 CRE-bla cells, forskolin, beta-lactamase FRET, potentiator mode; S1P1 agonist co-added at EC20, 2 nM; 100% = saturating reference agonist, 0% = basal;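 active = activation above a cutoff set at the mean activation of all tested compounds plus 3 SD, cut at about 54% in these data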;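 note: forskolin at 4 µM as EC80 and the EC20 agonist is SEW2871; 100% = SEW2871 at its EC100 plus forskolin at EC80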
HTR1A agonist: 5-HT1a (human) receptor agonism | P08908 | CHO 5-HT1a Ga15 NFAT-bla reporter, FRET ratio; 0% basal, 100% maximal reference agonist | activation, % at 10 µM | actives 0.56% (n = 65,000) | AID 567;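 active = activation above the screen-wide mean activation plus 3 SD, cut at about 19% in these data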;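 note: 0% = DMSO wells and 100% = 5-CT at EC100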
5-HT1A blocker: antagonists of human 5-HT1a serotonin receptor; P08908; CHO 5-HT1a Ga15 NFAT-bla reporter, antagonist mode; inhibition, % at 10 µM; actives 0.68% (n = 62,000); AID 612;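 active = inhibition above the mean of all tested compounds plus 3 SD, cut at about 43% in these data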;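 note: receptor stimulated by 5-CT agonist at 100 nM near EC80; beta-lactamase reporter measured by ratiometric fluorescence of a cleavable substrate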
S1P3 ag: agonists of human S1P3 receptor; actives 0.1% (n = 60,000); Q99500; S1P3 NFAT-BLA reporter cells, agonism, FRET ratio; relative to 1 µM S1P, basal subtracted; activation, % at 4.5 µM;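 active = activation above the screen-wide mean plus 3 SD, cut at about 4.5% in these data, passing the limit was not always enough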
Target sequence (Q99500 whole entry, looked up): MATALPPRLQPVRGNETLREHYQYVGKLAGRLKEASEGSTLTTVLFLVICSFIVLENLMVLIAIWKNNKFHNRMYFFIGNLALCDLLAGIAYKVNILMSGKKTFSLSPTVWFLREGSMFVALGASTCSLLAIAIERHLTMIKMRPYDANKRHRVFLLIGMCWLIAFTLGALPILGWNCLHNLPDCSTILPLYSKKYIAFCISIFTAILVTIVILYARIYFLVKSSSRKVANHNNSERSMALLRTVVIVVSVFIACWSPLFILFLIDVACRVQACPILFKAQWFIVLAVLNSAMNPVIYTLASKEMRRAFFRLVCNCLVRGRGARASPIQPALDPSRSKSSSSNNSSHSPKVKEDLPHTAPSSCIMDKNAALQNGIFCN
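Measure – % activation relative to 1 µM S1P (100%), per plate · System – stable CHO line with human S1P3, Gα16, NFAT-BLA reporter · Timing – cells plated overnight, compound 4 h 37 °C, substrate 2 h RT · Technique – fluorescent BLA substrate, ex 405 nm, em 460/535 nm ratio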
* = called active by the depositor; nt = no result given.

SMILES	HTR1E agonist	HTR1E antagonist	S1P1 ag-PAM	HTR1A agonist	5-HT1A blocker	S1P3 ag
O=C(Oc1ccc2[nH]cc(CCN3C(=O)c4ccccc4C3=O)c2c1)c1ccco1	38*	-7	-19	-1	-12	-1
O=C(c1cc(-c2ccco2)on1)N1CCN(C(c2ccccc2)c2ccccc2)CC1	0	-16	60*	-5	43*	0
c1ccc(-c2noc(CN3CCN(c4ccccc4)CC3)n2)cc1	0	-5	-7	-1	6	-1
COCCOC(=O)C1=C(C)Nc2nc(C)nn2C1c1ccc(F)cc1 (configuration not stated)	1	-1	5	31*	-3	-1
COC(=O)c1ccc(C)c(NS(=O)(=O)c2ccc3c(c2)OCCO3)c1	-1	60*	5	-1	33	-1
Cc1ccccc1OCCCN1CCCC1	1	0	-12	-3	-9	0
COc1ccccc1N1CCN(CCOc2c(OC)cccc2OC)CC1	30*	14	20	2	nt	-4
COc1ccc(-c2nc(N)ncc2Oc2ccccc2Br)c(O)c1	-1	28	1	0	44*	-1
COc1ccccc1N=c1scc(-c2ccc3c(c2)NC(=O)CO3)n1CC1CCCO1 (configuration not stated)	0	-2	8	1	6	1
COc1ccc(NC2=C(C(C)=O)C(c3ccc4c(c3)OCO4)C(C(C)=O)C(C)(O)C2)cc1 (configuration not stated)	-1	-2	-2	-1	17	-2
Clc1ccc(Cn2cccc2C2=NCCO2)cc1	-1	3	-4	-2	3	0
COC(=O)c1ccc2c(=O)n(Cc3ccc4c(c3)OCO4)c(SCC(=O)N3CCCC3)nc2c1	-5	12	nt	96*	5	nt
COc1ccc(CCNc2c(C)c(C)nc3ncnn23)cc1	0	12	134*	-2	11	2
COc1ccc(-c2cc(C(=O)N3CCN(C(c4ccccc4)c4ccccc4)CC3)no2)cc1OC	2	-25	0	-2	37	0
CN(C(=O)c1cccc(C#N)c1)c1nnc(-c2cnccn2)s1	0	2	8	1	2	-1
COc1ccc(OC)c(C(c2nnnn2CCC(C)C)N2CCN(C(=O)c3ccco3)CC2)c1 (configuration not stated)	-1	-6	-1	1	17	0
N#CCSc1nc2cc(C(=O)N3CCCC3)ccc2c(=O)n1Cc1ccccc1	1	15	-22	1	-12	0
Cc1cccc(N2CCN(C(=O)C3CCCN(S(=O)(=O)c4cccc5cccnc45)C3)CC2)c1C (configuration not stated)	18*	0	66	5	6	-1
O=C1CCCC2=C1C(c1ccccc1)CC(=O)N2c1ccccc1 (configuration not stated)	0	-1	13	0	3	-1
CCCN(C(=O)c1cccs1)c1nnc(-c2ccncc2)s1	1	20	101*	-1	9	-1
CCC(=O)Nc1cc(C)c(NC(=O)c2ccco2)cn1	0	1	nt	1	3	nt
OCCN1CCN(c2ncnc3c2sc2nc(N4CCOCC4)c4c(c23)CCC4)CC1	2	16	nt	1	-19	nt
CCn1c(SCC(=O)Nc2nc3ccc(C)cc3s2)nc2c(c1=O)SC(C)C2 (configuration not stated)	0	8	55*	1	-16	-1
C=CCn1c(SCC(=O)N2CCOCC2)nc2scc(-c3ccco3)c2c1=O	-2	13	-27	29*	1	-1
Cc1nn(-c2ccccc2)c(C)c1NS(=O)(=O)c1ccccc1	-1	36*	-22	-1	10	0
SMILES	HTR1E agonist	HTR1E antagonist	S1P1 ag-PAM	HTR1A agonist	5-HT1A blocker	S1P3 ag
O=C(NCC(c1cccnc1)N1CCN(c2ccc(F)cc2)CC1)c1ccc(F)cc1 (configuration not stated)	0	3	6	-2	0	0
COc1ccccc1N1CCN(C(=O)CSc2nc(C)c(Cc3ccccc3)c(=O)[nH]2)CC1	20*	-3	-15	2	12	0
N#CC(c1nc2ccccc2nc1N1CCCC1)S(=O)(=O)c1cccs1 (configuration not stated)	0	3	4	-3	-3	1
COc1ccc(C2(O)CCN(CCCCOc3ccccc3)CC2)cc1	0	4	2	-1	67*	0
CCOC(=O)N1CCN(c2nnnn2-c2ccccc2)CC1	1	-2	nt	-1	11	0
c1ccc(Oc2cccc(NC3=NCCC3)c2)cc1	0	-6	-6	1	-3	1
C=CCc1ccccc1OCCCCN1CCCC1	10*	7	-4	2	20	-2
N#Cc1c(-c2ccccc2)cc(C2CC2)nc1N	0	33*	-31	5	25	0
N#Cc1cc2c(=O)n3ccccc3nc2n(Cc2cccnc2)c1=O	8	-10	-49	37*	-47	7
CC1=C(C(=O)OC(C)C)C(C)NC(=O)N1 (configuration not stated)	1	-1	-15	-1	-4	0
Cc1cc(/C=N/n2cnnc2)c(C)n1-c1cccc(Cl)c1	-1	-3	-10	-1	-1	1
CCCC(=O)C1C(=O)CC(C)(C)C(c2cc(C)no2)C1=O (configuration not stated)	0	-2	nt	0	-7	0
O=C(NCCN1CCCC1)c1ccc(CS(=O)(=O)c2c(Cl)cccc2Cl)o1	1	-4	-1	-1	11	0
Cc1cc(C(=O)COc2ncnc3sccc23)c(C)n1C1CC1	0	-7	17	19*	-6	0
COc1ccc(N2C(=O)CC(NCc3cccc(F)c3)C2=O)cc1 (configuration not stated)	0	-8	nt	0	-28	-1
COc1cccc(CNC(=O)Cn2cccc2)c1	24*	-8	-2	-2	-2	0
OC(COc1ccc2c(c1)CCC2)CN1CCN(c2ccccc2F)CC1 (configuration not stated)	1	-7	-9	1	44*	0
Cc1ccc(C)c(N2CCN(C(c3ccncc3)c3nnnn3Cc3ccccc3)CC2)c1 (configuration not stated)	36*	2	7	0	-174	-1
